The test system of series [1] is Human immunodeficiency virus 1. The series is described as follows: microbe, parasite or virus in culture. Particulars: Human immunodeficiency virus 1, 3B, MT2.
Series [2] is described as follows: Cytotoxicity against human MT2 cells.
A short description of series [3]: Cytotoxicity against HEL cells assessed as change in cellular morphology by microscopic analysis. Particulars: human, read-out: MIC. Type of series: cell-based. The method, boiled down:
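Uninfected HEL monolayers were exposed to compound. Minimal cytotoxic concentration is the concentration causing microscopically visible alteration of cell morphology.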

Series [4] concerns Vaccinia virus. The series is described as follows: Antiviral activity against Vaccinia virus Lederle infected in HEL cells assessed as inhibition of virus-induced cytopathicity. In kind it is functional, organism-based. Particulars: Orthopoxvirus vaccinia. Summed up:
(§1)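 Confluent HEL cell cultures were inoculated with 100 CCID50 of virus in the presence of varying compound concentrations. Cytopathicity or plaque formation was scored once untreated infected controls reached completion. EC50 is the concentration inhibiting virus-induced cytopathicity by 50%.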
(Cytopathic effects are the visible damage that an infection or toxin causes in cultured cells.)

The test system of series [5] is Human alphaherpesvirus 1. The series can be described thus: Antiviral activity against Herpes simplex virus KOS infected in HEL cells assessed as inhibition of virus-induced cytopathicity. In kind it is functional, organism-based. The method, boiled down: as §1
For series [6], the system named is Human alphaherpesvirus 2. The series is described as follows: Antiviral activity against Herpes simplex virus G infected in HEL cells assessed as inhibition of virus-induced cytopathicity. Type of series: functional, organism-based, strain G. Summed up: as §1
The test system of series [7] is Human alphaherpesvirus 1. The series can be described thus: Antiviral activity against thymidine kinase-deficient acyclovir-resistant Herpes simplex virus KOS infected in HEL cells assessed as inhibition of virus-induced cytopathicity. Type of series: functional, organism-based. Particulars: Human alphaherpesvirus 1, KOS. Summed up:
as §1

A short description of series [8]: (§2) Cytotoxicity against human CEM cells. Type of series: cell-based, CCRF-CEM. Particulars: CEM (CCRF-CEM) cells.
The subject of series [9] is HeLa. The series can be described thus: Cytostatic activity against human HeLa cells after 72 hrs by coulter counting analysis. In kind it is functional, cell-based. The method, boiled down: (§3)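 (5-7.5)×10^4 cells/well were incubated with compound at 37°C, for 48 h (L1210) or 72 h (CEM, HeLa), then counted by Coulter counter. IC50 is the concentration inhibiting proliferation by 50%.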

The test system of series [10] is Human immunodeficiency virus 2. The series can be described thus: Antiviral activity against Human immunodeficiency virus type 2 ROD infected in human CEM cells assessed as inhibition of virus-induced giant cell formation after 4 to 5 days by microscopic analysis. Type of series: functional, organism-based, ISOLATE ROD, CCRF-CEM. Summed up:
(§4)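 CEM cells (~3×10^5/mL) were infected with 100 CCID50/mL HIV-1 IIIB or HIV-2 ROD with compound dilutions. After 4–5 days at 37°C, syncytium formation was scored microscopically. EC50 is the concentration inhibiting giant cell formation by 50%.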

The nature of series [11]: Prodrug activation assessed as carboxypeptidase Y (unknown origin)-mediated aminoacyl phosphonamidate ester formation at 3 mg at 25 degC up to 12 hrs by [31P]-NMR analysis. The method, boiled down: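 Compound (3.0 mg) in acetone-d6 plus Trizma buffer pH 7.6 was recorded by 31P NMR at 25°C as control. Carboxypeptidase Y (0.1 mg in Trizma) was then added, and spectra were taken every 7 min over 12 h at 25°C.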

The test system of series [12] is L1210. The series is described as follows: Cytostatic activity against mouse L1210 cells after 48 hrs by coulter counting analysis. In kind it is functional, cell-based. Summed up: as §3
In series [13] the test system is CCRF-CEM. The series is described as follows: Cytostatic activity against human CEM cells after 72 hrs by coulter counting analysis. In kind it is functional, cell-based. The method, boiled down:
as §3

Series [14] relates to Human immunodeficiency virus 1. The series is described as follows: Antiviral activity against Human immunodeficiency virus 1 3B infected in human CEM cells assessed as inhibition of virus-induced giant cell formation after 4 to 5 days by microscopic analysis. In kind it is functional, organism-based, CCRF-CEM. Summed up: as §4
For series [15], the system named is HeLa. The series is described as follows: Antiproliferative activity against human HeLa cells infected with HPV-18 after 72 hrs by flow cytometric analysis. Type of series: functional, cell-based. Particulars: hela. Summed up:
(§5)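 SiHa (HPV16+), HeLa (HPV18+) and C33A (HPV-) cervical carcinoma lines grown in DMEM with 10% FBS at 37°C, 5% CO2. Seeded 4×10^3 cells/well and left to adhere 24 h. Treated in triplicate with 1, 10 and 100 μM of compound formulated in ~1% DMSO/PBS pH 7.4.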
(In general: A flow cytometer gives signals particle by particle.)

Series [16] concerns CCRF-CEM. The description is as §2. Type of series: cell-based. To be noted: ccrf-cem.
A short description of series [17]: Antiproliferative activity against human C33A cells after 72 hrs by flow cytometric analysis. In kind it is cell-based, C-33-A. To be noted: c-33-a. Summed up:
as §5

In series [18] the test system is SiHa. The series can be described thus: Antiproliferative activity against human SiHa cells infected with HPV-16 after 72 hrs by flow cytometric analysis. In kind it is functional, cell-based. Summed up: as §5

As usually defined, the EC50 is the concentration that produces a half-maximal response. The CC50 is the concentration that lowers cell viability or growth by half. Read a high CC50 as lower toxicity to the cells. Consider `CC(C)OC(=O)[C@H](C)N[P@](=O)(CO[C@H](C)Cn1cnc2c(N)ncnc21)Oc1ccccc1` [TENOFOVIR ALAFENAMIDE], for which, in [1], the concentration giving a half-maximal response (EC50) amounted to 0.005 µM. Further, the half-maximal cytotoxic concentration (CC50) in [2] was determined as 40 µM.

The term IC50 denotes the midpoint of a concentration-inhibition curve. Consider `C[C@H](NP(=O)(COCCn1cnc2c(N)ncnc21)Oc1cccc2c1CCCC2)C(=O)OCC(C)(C)C` (stereo not given in full), for which the MCC in series [3] was over 100 µM. In addition, the EC50 came out at 1.3 µM in [4]; 0.13 µM in series [5] (Human alphaherpesvirus 1, KOS, HEL); 0.05 µM in series [6] (Human alphaherpesvirus 2, strain G, HEL); 0.12 µM in series [7]; 0.007 µM in series [10] (Human immunodeficiency virus 2, ISOLATE ROD, CCRF-CEM); 0.017 µM in series [14] (Human immunodeficiency virus 1, 3B, CCRF-CEM). Also, it took 0.019 µM to reach half-maximal cytotoxicity in series [8] (CC50). For the same compound, the IC50 was 0.45 µM in [9] (Homo sapiens, HeLa, 72 h); 0.026 µM in series [12] (Mus musculus, L1210, 48 h); 0.019 µM in series [13] (Homo sapiens, CCRF-CEM, 72 h). The Drug metabolism entry in series [11] was “metabolite_detected”.

As to `C[C@H](Cn1cnc2c(N)ncnc21)OCP(=O)(N[C@@H](C)C(=O)OCC(C)(C)C)Oc1cccc2ccccc12` (mixture of isomers), the IC50 was found to be 6.2 µM in [15]; 12 µM in series [9] (hela); 2.2 µM in series [12] (l1210); 3.9 µM in series [13] (ccrf-cem); 6 µM in series [17]; 7.8 µM in series [18]. The EC50 in [5] (hel) came out at 2 µM; in series [6] (hel), 0.8 µM; in [10] (ccrf-cem), 0.004 µM; in series [14] (ccrf-cem) it was 0.003 µM. Moreover, it took 3.9 µM to reach half-maximal cytotoxicity in [16] (CC50).

The values are drawn from ChEMBL document CHEMBL3232902, “PMPA and PMEA prodrugs for the treatment of HIV infections and human papillomavirus (HPV) associated neoplasia and cancer” (Eur J Med Chem, 2014).
